Shown are actives, neighbours in structure and some others; about 1.9% of the full set was active somewhere.
beta cell repl: induces beta-cell replication in MIN6 cells; MIN6 cells proliferation, ATPlite luminescence, 48 h; cells starved in 0.2% serum; 100% = growth in 10% serum; proliferation, % at 10 µM; 0.29% of 330,000 active;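 active = compounds whose signal lies at least 3.5 SD above the mean of all wells on their plate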;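 also: 0% = DMSO-treated cells in low-serum medium and 100% = 10% serum control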
KLK7 zymogen act: proKLK7 (human) activation, primary screen; AID 652039; 0.9% of 370,000 active; purified proKLK7, EDANS-DABCYL substrate fluorescence; 100% is mature enzyme control, 0% vehicle; P49862; activation, % at 7 µM;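 active = activation above the mean of all tested compounds plus 3 SD, computed per campaign excluding outliers beyond control limits, cut at about 13% in these data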
Target sequence (P49862 whole entry, looked up): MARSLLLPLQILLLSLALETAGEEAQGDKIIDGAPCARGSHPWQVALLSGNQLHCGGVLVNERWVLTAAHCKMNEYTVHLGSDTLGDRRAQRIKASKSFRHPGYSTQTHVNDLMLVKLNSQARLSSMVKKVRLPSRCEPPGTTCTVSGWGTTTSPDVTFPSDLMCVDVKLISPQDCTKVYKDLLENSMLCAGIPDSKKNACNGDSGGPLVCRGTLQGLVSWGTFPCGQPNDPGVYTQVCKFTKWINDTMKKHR
Yeast superoxide: lowers age-related superoxide in aged yeast cells; S. cerevisiae aged cells, superoxide DHE fluorescence; hits give low values; 0.18% of 330,000 active; AID 2690; superoxide response (% of plate mean), % at 10 µM;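 active = superoxide response under a set limit, about three screen SD below normal, cut at about 65% in these data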;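 also: yeast aged for seven days with compound at 30 °C before DHE staining; 100% = average MFI of all compound-treated wells on the plate with controls excluded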
Rce1 inhib: blocks yeast Ras-converting enzyme; calls only; Q03530; yeast membranes, quenched prenylated peptide cleavage fluorescence; 0.27% of 290,000 active;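 active = fall in fluorescence gain of 50% or more versus controls, with final raw signal at or below 3038400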;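 also: plate controls were neutral control wells for no effect and wells lacking membranes for full effect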
Target sequence (Q03530 whole entry, looked up): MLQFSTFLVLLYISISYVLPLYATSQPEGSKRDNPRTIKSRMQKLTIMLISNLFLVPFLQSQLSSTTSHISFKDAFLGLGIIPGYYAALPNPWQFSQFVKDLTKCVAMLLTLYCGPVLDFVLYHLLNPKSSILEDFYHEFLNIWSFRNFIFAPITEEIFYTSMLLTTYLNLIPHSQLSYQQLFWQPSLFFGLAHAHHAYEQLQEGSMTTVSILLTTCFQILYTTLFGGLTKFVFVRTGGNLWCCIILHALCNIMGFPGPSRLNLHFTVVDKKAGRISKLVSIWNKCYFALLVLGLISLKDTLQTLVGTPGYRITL
T cell HTS: T cell immune modulators affecting CD8 T cell-vesicle binding. 2C CD8+ T cell-vesicle binding, flow cytometry; hits give low values. 0.068% of 330,000 active. response (vesicle binding), % at 7 µM;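 active = response, share of CD8 T cells binding vesicles, and their 90th percentile fluorescence all below set limits, cut at about 80% in these data, passing the limit was not always enough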;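 also: values below 100% mean blocked vesicle binding to the CD8+ T cells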
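incubation = binding step 1.5 h, 37 °C, antibody labelling 20 min, ice | test system = 2C mouse CD8+ T cells | read-out basis = percent CD8+ FL2 mean versus row control | controls = Peptide-free naked vesicles (low) and QL9 vesicles with 0.7% DMSO vehicle (high) | detection = flow cytometry of vesicle-bound cells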
V-ATPase pHluor: regulators of yeast V-ATPase proton transport; S. cerevisiae, pHLuorin cytosolic pH fluorescence; 0.37% of 350,000 active; response, % at 10 µM; in the data active = response mostly above about 7.3%, no sharp cut-off; inactive = mostly below about 5.4%; also: actives read high
Numbers without * were called inactive; i = inactive; nt = no result shown; + = active, no number.

SMILES	beta cell repl	KLK7 zymogen act	Yeast superoxide	Rce1 inhib	T cell HTS	V-ATPase pHluor
COc1ccc(Cl)cc1S(=O)(=O)N(C)CC(=O)N1CCOCC1	-1.7	0.1	96.0	i	207.2	1.0
C=CCNC(=S)Nc1sc2c(c1C(N)=O)CCCC2	-2.1	0.6	81.1	i	47.1*	0.3
O=C(O)C1CC=CCC1C(=O)Nc1cc(Cl)ccc1Cl (configuration not stated)	-3.5	0.9	107.6	i	421.5	0.5
CCOC(=O)c1c(C)c(C(=O)Nc2ccccc2)c(C)n1CC	-1.4	0.8	97.8	i	404.7	20.1*
CCN(C(=O)CSc1nnc(C)c(=O)[nH]1)c1cccc2ccccc12	-3.3	-0.1	96.9	nt	169.0	-1.4
O=C(Cc1nnc(NC(=O)c2ccccc2)s1)N/N=C/c1ccco1	3.2	0.8	96.5	i	0.0*	-4.7
Cn1c(-c2ccc(Cl)nc2)nc2ccccc21	2.0	-0.3	91.7	i	273.0	1.8
O=C1OCCN1C(=O)[C@H]1[C@H](c2ccc(F)cc2)C(c2ccc(F)cc2)=NN1c1ccc(Br)cc1	-8.4	nt	45.0*	+	568.1	3.7
COc1cccc(CNC(=O)[C@H]2CCCN2C(=O)[C@H]2CCCN2C(=O)c2ccc(Cl)cc2)c1	nt	-0.6	nt	nt	nt	nt
COC(=O)c1ccccc1NC(=O)NCc1cccnc1	-2.4	-2.1	97.2	+	496.6	0.0
O=C(CSc1ccccc1)Nc1cccnc1	-1.9	0.4	106.2	i	585.8	14.1*
Cc1ccc2nc(-c3ccc(C#N)cc3)c(Cc3cccc(Cl)c3)n2c1	nt	-22.3	nt	nt	nt	nt
Cc1ccc(-n2ncc(C(=O)Nc3cc(Cl)ccc3C)c2C2CCNCC2)cc1C	-4.6	0.3	119.8	nt	134.2	31.7*
COc1ccc(C2=CCN(C)C(=O)N2c2ccc([N+](=O)[O-])cc2)cc1	nt	-0.6	nt	nt	nt	nt
O=C(NCc1ccc2c(c1)OCO2)c1c(O)c2cccc3c2n(c1=O)CCC3	-0.7	-0.1	94.9	nt	293.1	30.4*
CC1CCCCN1Cc1c(O)ccc2c(=O)c(-c3ccc(Br)cc3)coc12 (configuration not stated)	-3.8	11.1	nt	i	nt	-3.7
CCOC(=O)c1cc([N+](=O)[O-])c([N+](=O)[O-])cc1NC(C)=O	nt	0.1	94.3	i	190.0	14.6*
O=C(CN1C(=O)C2C3CC(C(Br)C3Br)C2C1=O)Nc1ccc(C(=O)O)cc1 (configuration not stated)	-0.2	-0.1	53.6*	i	171.5	0.3
CCOC(=O)c1nnn2c1nc(N1CCCCC1)c1ccccc12	4.6	0.3	112.3	i	356.0	-1.1
O=C(COC(=O)c1ccc([N+](=O)[O-])s1)c1ccc[nH]1	-5.9	0.1	140.2	nt	781.4	39.2*
CCN(Cc1ccccc1)S(=O)(=O)c1ccc(C(=O)N(CCCN(C)C)c2nc3cc(C)cc(C)c3s2)cc1	-6.9	-0.6	95.9	+	253.3	-3.4
CCc1c(Cc2cccc(F)c2)ncn1CCc1ccccc1OC	nt	0.1	nt	nt	nt	nt
Cc1cc(-c2ccccc2)nc(N(C)C)c1S(C)(=O)=O	2.4	-0.2	100.0	i	204.6	0.0
CO[C@H]1C=CO[C@@]2(C)Oc3c(C)c(O)c4c(O)c(c5c(c4c3C2=O)NC2(CCN(CC(C)C)CC2)N=5)=NC(=O)C(C)=CC=C[C@H](C)[C@H](O)[C@@H](C)[C@@H](O)[C@@H](C)[C@H](OC(C)=O)[C@@H]1C	nt	nt	62.0*	i	404.7	nt
Cc1cccc2sc(N(CCN(C)C)C(=O)c3ccc4ccccc4c3)nc12	-3.9	0.7	93.5	+	670.6	-0.3
SMILES	beta cell repl	KLK7 zymogen act	Yeast superoxide	Rce1 inhib	T cell HTS	V-ATPase pHluor
CN1CCN(S(=O)(=O)c2cccc(C(=O)NC3CCCC3)c2)CC1	-4.8	0.3	94.8	i	166.6	22.6*
CCOC(=O)CC[C@H](NC(=O)Cn1cnc2c(OCc3ccccc3)ncnc21)C(=O)OCC	-3.5	0.5	90.8	nt	356.4	-0.9
O=C(c1cccc(-c2cccc3nccn23)c1)N1CCOCC1	nt	0.0	nt	nt	nt	nt
COC(=O)c1ccccc1NC(=O)CN1CCCCCC1	0.7	-0.1	97.6	i	549.0	-0.4
Cc1ccc(OCC(=O)Nc2sc3c(c2C#N)CC(C)(C)NC3(C)C)cc1	-0.9	0.7	86.1	i	276.5	13.1*
Cc1csc2nc(=O)c3ccccc3n12	nt	3.3	nt	+	nt	-0.9
CC1=CC=CN2C1=NC(=O)CC2(C)C(=O)N(CC(=O)NC1CCCC1)Cc1ccccc1 (configuration not stated)	3.0	10.8	93.5	i	561.1	-6.1
O=C(Nc1cccc(Cl)c1)OC1CCC12CCC(c1ccccc1)CC2 (configuration not stated)	nt	1.0	nt	nt	nt	nt
COC(=O)C1CCCN1S(=O)(=O)c1ccc2ccccc2c1 (configuration not stated)	-5.7	0.2	107.6	+	303.2	-5.5
CCc1ccc(/C=N/NC(=O)Cc2cccn2C)cc1	-2.6	0.5	103.2	i	828.5	2.5
CC(=O)Nc1ccc(/C=C(\C#N)C(=O)NC2CCCCC2)cc1	-0.7	0.2	101.1	i	190.4	-6.5
Cc1cccc(C)c1NC(=O)CNC(=O)CCC(=O)N1CCOCC1	1.8	-0.3	100.3	i	317.7	0.0
O=c1oc2ccccc2cc1-c1ccc(O)cc1O	3.6	-0.5	89.3	i	327.2	1.0
CC(C)C[C@@H]1COc2cccc(N3CCSCC3)c2S(=O)(=O)N1	nt	-0.3	nt	nt	nt	nt
O=C(Nc1cccnc1Oc1ccc(Cl)cc1)c1cccc2ccccc12	-3.5	1.0	100.8	+	188.2	0.2
CCC1CCCCN1C(=O)NC(=O)c1ccccc1 (configuration not stated)	1.1	-0.2	118.9	+	300.2	-2.6
COc1ccc(-n2c(N)c(C(=O)NCc3ccco3)c3nc4ccccc4nc32)c(OC)c1	-1.0	7.2	104.7	+	426.1	-2.0
c1ccc2c(c1)ccc1ccccc12	-1.8	-0.1	91.4	nt	408.8	-1.1
CC1=C(C)C(C)=C(C#N)C(=C(C#N)C#N)N1	-2.0	4.1	107.3	+	740.9	-1.7
COC(=O)[C@]12C[C@H](CC(=O)NCC3CCCCC3)C(=O)N(CCC3=CCCCC3)C1=C[C@H](C(C)(C)C)O[C@@H]2C	nt	0.2	nt	nt	nt	nt

Source: PubChem BioAssay (several laboratories)
